Assay results pooled from the literature.
Compare with care: the assays were run in different laboratories.
ARAF: Serine/threonine-protein kinase A-Raf (ARAF, Homo sapiens, UniProt P10398)
BMX: Cytoplasmic tyrosine-protein kinase BMX (BMX, Homo sapiens, UniProt P51813)
PDE5A: cGMP-specific 3',5'-cyclic phosphodiesterase (PDE5A, Homo sapiens, UniProt O76074)
PFF0160c: Dihydroorotate dehydrogenase (quinone), mitochondrial (PFF0160c, Plasmodium falciparum, UniProt Q08210)
KDM1A: Lysine-specific histone demethylase 1A (KDM1A, Homo sapiens, UniProt O60341)
PPO3: PPO3 (Agaricus bisporus, UniProt C7FF04)
AURKB: Aurora kinase B (AURKB, Homo sapiens, UniProt Q96GD4)
MEP1A: Meprin A subunit alpha (MEP1A, Homo sapiens, UniProt Q16819)
HDAC2: Histone deacetylase 2 (HDAC2, Homo sapiens, UniProt Q92769)

CN1CCN(c2ccc(Nc3ncc4cc(C#N)c(=O)n(C5CCCC5)c4n3)cc2)CC1  IC50 (ARAF; enzyme activity, inhibitor): 566 nM
COc1ccc(C2=NN(C3CCCCCC3)C(=O)[C@@H]3CC=CC[C@H]23)cc1-c1ccc(C(N)=O)cc1 (relative stereo)  IC50 (3',5'-cyclic-AMP phosphodiesterase 4A (PDE4A, Homo sapiens, UniProt P27815); enzyme activity, inhibitor): 251 nM
Cc1cnc(-c2ccc(-c3ccc(NC(=O)Nc4c(F)cc(F)cc4F)cc3F)c3c2C(=O)NC3)[nH]1  IC50 (BMX; enzyme activity, inhibitor): 14.4 nM
O=C1[C@@H]2Cc3c([nH]c4ccccc34)[C@@H](c3cccnc3)N2C(=O)N1c1ccc(Cl)cc1  IC50 (PDE5A; enzyme activity, inhibitor, FP): 1250 nM
Cc1cc(Nc2cccc(Cl)c2)n2nc(OCCN(C)C)nc2n1  IC50 (PFF0160c; enzyme activity, inhibitor): > 10000 nM
C=CC(=O)Nc1cc(Nc2nccc(Nc3cc(Cl)c(F)cc3C(C)(C)O)n2)c(OC)cc1N1CC[C@@H](N(C)C)C1  IC50 (BMX; enzyme activity, inhibitor; with preincubation): 2290 nM
CCCSc1nc(Sc2nnnn2C)c2nnn(CCc3c[nH]c4ccccc34)c2n1  IC50 (KDM1A; enzyme activity, inhibitor, fluorescence): 253 nM
COc1ccc(N=Nc2c(N)nc(N)nc2N)cc1  IC50 (PPO3; enzyme activity, inhibitor, absorbance): 43800 nM
Cc1cc(Nc2ccc3c(c2)CCCC3)n2ccnc2n1  IC50 (PFF0160c; enzyme activity, inhibitor): 100 nM
CC(C)(C)N1C(=O)[C@@H]2Cc3c([nH]c4ccccc34)[C@@H](c3cccnc3)N2C1=O  IC50 (PDE5A; enzyme activity, inhibitor, FP): 180 nM
Nc1nc(N)c(N=Nc2ccc([N+](=O)[O-])cc2)c(N)n1  IC50 (PPO3; enzyme activity, inhibitor, absorbance): 40600 nM
Cc1cc(Nc2ccc(Cl)cc2)n2nc(CN(C)C)nc2n1  IC50 (PFF0160c; enzyme activity, inhibitor): > 10000 nM
Cc1ccc(COc2ccc3c(c2)NC(=C(C#N)C(=O)c2ccc(Cl)cc2Cl)NC3=O)cc1  IC50 (Cytoplasmic dynein 1 heavy chain 1 (DYNC1H1, Homo sapiens, UniProt Q14204); ATPase activity, inhibitor): 280000 nM
COc1ccc2c(Oc3ccc4c(C(=O)Nc5ccccc5N)cccc4c3)ccnc2c1  IC50 (AURKB; enzyme activity, inhibitor): 9 nM
CNCCOc1nc2nc(C)cc(Nc3ccc(Cl)cc3)n2n1  IC50 (PFF0160c; enzyme activity, inhibitor): > 10000 nM
C[S+]([O-])c1ccc(-c2nc(-c3ccncc3)c(-c3ccc(F)cc3)[nH]2)cc1 (stereo not shown)  IC50 (ARAF; enzyme activity, inhibitor; lysate): > 10000 nM
O=C(CCN(Cc1ccc2c(c1)OCO2)Cc1ccc(Cl)cc1F)NO  IC50 (MEP1A; enzyme activity, inhibitor): 186 nM
CCN1C(=O)[C@H]2Cc3c([nH]c4ccccc34)[C@@H](c3ccc(OC)c(OC)c3)N2C1=O  IC50 (PDE5A; enzyme activity, inhibitor, FP): 5110 nM
CC(C)(C)n1nc(-c2ccc3nc(OC4CC4)ccc3c2)c(C(N)=O)c1N  IC50 (AURKB; cell-free assay, inhibitor): > 10000 nM
COC(=O)[C@H]1Cc2c([nH]c3ccccc23)[C@H](c2ccc(OC)c(OC)c2)N1C(=O)CCl  IC50 (PDE5A; enzyme activity, inhibitor, FP): > 10000 nM
Cc1cc(Nc2cccc(Cl)c2)n2nc(CC3CC3)nc2n1  IC50 (PFF0160c; enzyme activity, inhibitor): > 10000 nM
Cc1cc(Nc2cc3ncccc3c(N[C@@H]3C[C@H]4CC[C@@H](C3)N4CCC#N)n2)n[nH]1  IC50 (AURKB; target engagement in cells, inhibitor, BRET): > 10000 nM
Nc1nc(N)c(N=Nc2ccccc2[N+](=O)[O-])c(N)n1  IC50 (PPO3; enzyme activity, inhibitor, absorbance): 34100 nM
CCCCc1ccc(-c2ccc(-c3cc(C(=O)O)c4cccc([N+](=O)[O-])c4n3)o2)cc1  IC50 (Eukaryotic initiation factor 4A-I (EIF4A1, Homo sapiens, UniProt P60842); ATPase activity, inhibitor, absorbance): 27500 nM
Cc1ccc(C(C)C)cc1NC(=O)COC(=O)c1ccc(O)cc1O  IC50 (PPO3; enzyme activity, inhibitor): 1800 nM
O=C(Nc1ccn(Cc2ccc(O)cc2C(F)(F)F)n1)c1c(F)cccc1F  IC50 (Transient receptor potential cation channel subfamily A member 1 (TRPA1, Homo sapiens, UniProt O75762); ion current, inhibitor): > 10000 nM
CCOCc1nc(O)c(-c2nnc(Cc3ccc(Cl)cn3)o2)c(O)c1-c1c(OC)cccc1OC  IC50 (Cannabinoid receptor 1 (CNR1, Homo sapiens, UniProt P21554); ligand displacement, radioligand): > 30000 nM
Cc1cc(Nc2ccc(Cl)cc2)n2nc(CCN)nc2n1  IC50 (PFF0160c; enzyme activity, inhibitor): > 10000 nM
Cc1ccc(C(C)C)cc1NC(=O)COC(=O)c1cccc(O)c1  IC50 (PPO3; enzyme activity, inhibitor): 11000 nM
O=C(c1ccc2ccncc2c1)N1CCC2CC1CN2C(=O)c1n[nH]c(=O)c2ccccc12 (stereo not shown)  IC50 (Poly [ADP-ribose] polymerase 1 (PARP1, Homo sapiens, UniProt P09874); enzyme activity, inhibitor): 1420 nM
Cc1cc(Nc2ccc(Cl)cc2)n2[nH]c(=O)nc2n1  IC50 (PFF0160c; enzyme activity, inhibitor): > 10000 nM
CN(CCCCNC(=O)c1cc2ccccc2[nH]1)[C@@H]1Cc2cccc3[nH]c(=O)n(c23)C1  IC50 (5-hydroxytryptamine receptor 2A (HTR2A, Homo sapiens, UniProt P28223); ligand displacement, radioligand): 1940 nM
CCCSc1nc(Sc2nc3ccccc3s2)c2nnn(CCO)c2n1  IC50 (KDM1A; enzyme activity, inhibitor, fluorescence): 847 nM
CC[C@@H](C(=O)Nc1ccc(C(N)=O)c(F)c1)n1cc(OC)c(-c2cc(Cl)ccc2-n2cc(C(F)(F)F)nn2)cc1=O  IC50 (Vitamin K-dependent protein C (PROC, Homo sapiens, UniProt P04070); enzyme activity, inhibitor): > 10000 nM
CN(C)C/C=C/C(=O)Nc1cccc(C(=O)Nc2ccc(Nc3nccc(-c4cccnc4)n3)cc2)c1  IC50 (Serine/threonine-protein kinase Nek3 (NEK3, Homo sapiens, UniProt P51956); enzyme activity, inhibitor, radiometric): 185 nM
CCC(=O)CCCCC[C@@H]1NC(=O)[C@H](C)N(C)C(=O)C[C@H](CC(C)C)NC(=O)[C@H](Cc2c[nH]c3ccccc23)NC1=O  IC50 (HDAC2; enzyme activity, inhibitor): 40 nM
Cc1cc(Nc2cccc(Cl)c2)n2nc(CN)nc2n1  IC50 (PFF0160c; enzyme activity, inhibitor): > 10000 nM
Cc1ccc(C(C)C)cc1NC(=O)COC(=O)/C=C/c1ccc(O)cc1  IC50 (PPO3; enzyme activity, inhibitor): 1410 nM
CCN1CC(=O)N2[C@H](c3ccc(OC)c(OC)c3)c3[nH]c4ccccc4c3C[C@@H]2C1=O  IC50 (PDE5A; enzyme activity, inhibitor, FP): 4350 nM
CCCON(Cc1ccc(C(=O)NO)cc1)C(=O)Nc1ccc(N(C)C)cc1  IC50 (HDAC2; enzyme activity, inhibitor, fluorescence): 1140 nM
Cc1ccc(NC(=O)c2ccc(C)c(C(F)(F)F)c2)cc1C#Cc1nn(C2CCC(O)CC2)c2ncnc(N)c12 (stereo not shown)  IC50 (BMX; enzyme activity, inhibitor, radiometric): 21 nM
CNCCOc1nc2nc(C)cc(Nc3ccc(C(F)(F)F)cc3)n2n1  IC50 (PFF0160c; enzyme activity, inhibitor): > 10000 nM
O=C(CCN(Cc1ccncc1)Cc1ccc2c(c1)OCO2)NO  IC50 (MEP1A; enzyme activity, inhibitor): 474 nM
